According to article PMC2813064 (Bioconjugate chemistry, 2010):
“Also recorded” adds a separate entry of the source.

Legend:
[1] = Zeta potential of peptide-DNA polyplexes; assay type: physicochemical; conditions: positive (+ mV); peptide-DNA polyplex 0.5 nmol peptide per µg DNA, 5 mM Hepes, pH 7.4 (footnote), mean of ten measurements
In short: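 Polyplex was made in 5 mM Hepes at 30 µg/ml DNA with 15 nmol/ml peptide. Zeta potential was read on a ZetaPlus instrument straight after QELS particle sizing at a 90° scatter angle, as the mean of ten measurements.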

[2] = test system: Erythrocytes; assay: RBC hemolysis assay; assay type: cell-based, mice; conditions: peptide DNA polyplexes (1.5 nmols and 7.5 µg pGL3), pH 7.4, Fig. 4C
In short: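 Erythrocytes from male ICR mouse heart blood (heparinized) were washed three times in 0.15 M PBS pH 7.4 and diluted to 1.5 × 10^8 cells/ml. 7.5 × 10^6 cells were added to the polyplexes (1.5 nmol peptide, 7.5 µg pGL3) in triplicate and held 1 h at 37°C, then filtered. Filtrate Abs410 nm was expressed against 100% lysis with water replacing PBS.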

[3] = test system: CHO cells; assay: In vitro gene transfer; assay type: cell-based; conditions: 10 µg pGL3, luciferase at 24 hrs, Fig. 5
In short: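 Cells: CHO, 5 × 10^5 per 35 mm well, grown to about 50% confluency in MEM with 2 or 10% FBS, 1 mM sodium pyruvate and pen/strep. Polyplexes: peptide and pGL3 at 0.1–0.75 nmol peptide per µg DNA, in HBM (5 mM Hepes, 0.27 M mannitol, pH 7.5). Triplicate wells, 24 h. Luciferase RLU were converted to fmol by standard curve and normalized to mg protein (BCA).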

[4] = test system: HepG2, 3T3, and CHO cells; assay: In vitro gene transfer; assay type: cell-based; conditions: 0.5 nmol peptide per µg pGL3, 10 µg pGL3, luciferase at 24 hrs, Fig. 6
In short: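 Plating: HepG2, CHO or 3T3, 5 × 10^5 cells per 35 mm well, about 50% confluent. Transfection: 10 µg pGL3 polyplex (0.5 nmol peptide/µg DNA, 30 µg/ml DNA in 5 mM Hepes/0.27 M mannitol pH 7.5), added dropwise in triplicate for 24 h in MEM with 2 or 10% FBS. Read-out: lysate luciferase (0.5 mM D-luciferin injection, 10 s integration) as fmol per mg protein, mean ± SD of triplicates.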

Substance	Zeta Potential [1] [mV]	Hemolytic activity when combined with pGL3 [2]	Gene expression, fold greater than poly(Acr-Arg)4-Mal-melittin [3]	Gene transfer, fold lower than poly(Acr-Arg)2–4-SS-melittin [4]
(Acr-Arg)2-C-CWKKGIGAVLKVLTTGLPALISLIKRKRQQ (disulfide) [poly(Acr-Arg)2-SS-melittin]	25 ± 2.2			
(Acr-Arg)3-C-CWKKGIGAVLKVLTTGLPALISLIKRKRQQ (disulfide) [poly(Acr-Arg)3-SS-melittin]	29 ± 4.5			
(Acr-Arg)4-C-CWKKGIGAVLKVLTTGLPALISLIKRKRQQ (disulfide) [poly(Acr-Arg)4-SS-melittin]	29 ± 2.6	completely neutralized; also recorded: non hemolytic	approximately 1000 fold	
(CWKKGIGAVLKVLTTGLPALISLIKRKRQQ)2 (disulfide) [Dimeric-melittin]				10–100 fold
W(Lys(Ac)-Arg)4-C-CWKKGIGAVLKVLTTGLPALISLIKRKRQQ (disulfide) [poly(Lys(Ac)-Arg)4-SS-melittin]	20 ± 2.9			
